Data published in ChEMBL document CHEMBL1132629, “Synthesis and anti-HIV and anti-HBV activities of 2'-fluoro-2', 3'-unsaturated L-nucleosides” (J Med Chem, 1999).

Assays:
[1] = test system: Human immunodeficiency virus 1; assay: Evaluated for anti-HIV activity; type: functional, organism-based
Outline: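 Human peripheral blood mononuclear (PBM) cells infected with HIV-1; antiviral potency reported as EC50 (μM); AZT run as positive control.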

[2] = test system: Hepatitis B virus; assay: The EC50 value was measured on hepatitis B virus; type: functional, organism-based
Outline: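 Anti-HBV activity assayed in 2.2.15 cells; EC50 (μM) reported.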

[3] = test system: Vero; assay: Inhibitory activity was evaluated in Vero cells.; type: functional, cell-based; conditions: Chlorocebus sabaeus
[4] = test system: CCRF-CEM; assay: Cytotoxicity was evaluated in CEM cells; conditions: Homo sapiens
[5] = test system: PBMC; assay: Cytotoxicity was evaluated in human peripheral blood mononuclear (PBM) cells

EC50 [1] [µM]	EC50 [2] [µM]	Structure (SMILES)	IC50 [3] [µM]	IC50 [4] [µM]	IC50 [5] [µM]
> 100	> 10	Nc1nc(F)nc2c1ncn2[C@@H]1O[C@@H](CO)C=C1F	> 100	> 100	> 100
> 100	> 10	OC[C@H]1C=C(F)[C@H](n2cnc3c(O)ncnc32)O1	> 100	> 100	> 100
47.6	> 10	Nc1ncnc2c1ncn2[C@@H]1O[C@@H](CO)C=C1F	> 100	> 100	> 100
> 100	> 10	Cc1cn([C@@H]2O[C@@H](CO)C=C2F)c(=O)[nH]c1=O	> 100	> 100	> 100
14.5	> 10	Nc1nc(Cl)c2ncn([C@@H]3O[C@@H](CO)C=C3F)c2n1	> 100	28.2	26.6
76.9	> 10	Nc1nc(O)c2ncn([C@@H]3O[C@@H](CO)C=C3F)c2n1	> 100	> 100	> 100
0.51	0.18	Nc1ccn([C@H]2O[C@@H](CO)C=C2F)c(=O)n1	> 100	> 100	> 100
1.5	1.7	Nc1ncnc2c1ncn2[C@H]1O[C@@H](CO)C=C1F	> 100	> 100	> 100
0.17	0.225	Nc1nc(=O)n([C@H]2O[C@@H](CO)C=C2F)cc1F	> 100	> 100	> 100
> 100	> 10	Nc1ccn([C@@H]2O[C@@H](CO)C=C2F)c(=O)n1	> 100	> 100	> 100
2.2	> 10	Nc1nc(F)nc2c1ncn2[C@H]1O[C@@H](CO)C=C1F	173	19.5	25.8
> 100	> 10	O=c1ccn([C@H]2O[C@@H](CO)C=C2F)c(=O)[nH]1	> 100	> 100	> 100
> 100	> 10	Cc1cn([C@H]2O[C@@H](CO)C=C2F)c(=O)[nH]c1=O	> 100	> 100	> 100
4.7	> 10	OC[C@H]1C=C(F)[C@@H](n2cnc3c(O)ncnc32)O1	> 100	> 100	> 100
> 100	> 10	Nc1nc(Cl)c2ncn([C@H]3O[C@@H](CO)C=C3F)c2n1	> 100	> 100	> 100
> 100	> 10	Nc1nc(O)c2ncn([C@H]3O[C@@H](CO)C=C3F)c2n1	> 100	> 100	> 100
> 100	> 10	O=c1ccn([C@@H]2O[C@@H](CO)C=C2F)c(=O)[nH]1	> 100	> 100	> 100
> 100	> 10	Nc1nc(=O)n([C@@H]2O[C@@H](CO)C=C2F)cc1F	> 100	> 100	> 100
–	> 10	Cc1cn([C@H]2C[C@H](N=[N+]=[N-])[C@@H](CO)O2)c(=O)[nH]c1=O [ZIDOVUDINE]	–	–	> 100
